ChEMBL document CHEMBL3774376, “Synthesis, and anticonvulsant activity of new amides derived from 3-methyl- or 3-ethyl-3-methyl-2,5-dioxo-pyrrolidin-1-yl-acetic acids” (Bioorg Med Chem, 2016)
Active and inactive are the calls of the source. The rule behind the calls is not given here.

Legend:
[1] = tested on: Mus musculus; assay: Anticonvulsant activity in CD1 albino mouse assessed as protection against subcutaneous pentylenetetrazole-induced seizures at 300 mg/kg, ip after 0.5 hrs; assay type: functional, organism-based
Outline: (§1)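 Male CD-1 mice (16-26 g), compounds ip in 0.5% methylcellulose/water at 30, 100 or 300 mg/kg, 3-4 per group. At 0.5 or 4 h, pentylenetetrazole 85 mg/kg was injected sc. Protection was absence of clonic convulsions (at least 5 s) over a 30 min observation. Minimum active dose recorded.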

[2] = tested on: Mus musculus; assay: Anticonvulsant activity in CD1 albino mouse assessed as protection against maximal electroshock-induced seizures at 300 mg/kg, ip after 0.5 hrs; assay type: functional, organism-based
[3] = tested on: Mus musculus; assay: Neurotoxicity in CD1 albino mouse assessed as acute motor impairment at 300 mg/kg, ip measured after 0.5 hrs by rotarod test; assay type: toxicity, organism-based; details: in vivo
Outline: (§2)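 Male CD-1 mice given 30, 100 or 300 mg/kg ip in 0.5% methylcellulose, tested at 0.5 and 4 h. Motor impairment was scored as failure to keep balance for at least 1 min on a rod rotating at 10 rpm. Minimum dose causing impairment reported.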

[4] = tested on: Mus musculus; assay: Anticonvulsant activity in CD1 albino mouse assessed as protection against subcutaneous pentylenetetrazole-induced seizures at 300 mg/kg, ip after 4 hrs; assay type: functional, organism-based; outline: as §1
[5] = tested on: Mus musculus; assay: Neurotoxicity in CD1 albino mouse assessed as acute motor impairment at 300 mg/kg, ip after 4 hrs by rotarod test; assay type: toxicity, organism-based; details: in vivo; outline: as §2
[6] = tested on: Mus musculus; assay: Anticonvulsant activity in CD1 albino mouse assessed as protection against maximal electroshock-induced seizures at 300 mg/kg, ip after 4 hrs; assay type: functional, organism-based
[7] = tested on: Mus musculus; assay: Anticonvulsant activity in ip dosed CD1 albino mouse assessed as time to peak effect by 6Hz psychomotor seizure test; assay type: functional
Outline: (§3)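 6-Hz corneal stimulation at 32 mA (6 Hz, 3 s) in male CD-1 mice dosed ip. Groups of six received several doses until at least three points fell between 10 and 90% protection. […] PI = TD50/ED50 (rotarod).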

[8] = Neurotoxicity in ip dosed CD1 albino mouse assessed as acute motor impairment by rotarod test; assay type: toxicity, organism-based; details: in vivo
Outline: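 Quantitation in male CD-1 mice dosed ip at the previously estimated time of peak effect. Seizures were induced by MES or by sc pentylenetetrazole 85 mg/kg; rotarod at 10 rpm assessed motor impairment. Groups of six, at least three doses giving 10-90% effect.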

[9] = tested on: Mus musculus; assay: Neurotoxicity in CD1 albino mouse assessed as acute motor impairment at 100 to 300 mg/kg, ip after 0.5 hrs by rotarod test; assay type: toxicity, organism-based; details: in vivo; outline: as §2
[10] = tested on: Mus musculus; assay: Anticonvulsant activity in CD1 albino mouse assessed as protection against maximal electroshock-induced seizures at 100 to 300 mg/kg, ip after 0.5 hrs; assay type: functional; details: read-out: MED
[11] = tested on: Mus musculus; assay: Anticonvulsant activity in CD1 albino mouse assessed as protection against subcutaneous pentylenetetrazole-induced seizures at 100 to 300 mg/kg, ip after 0.5 hrs; assay type: functional; details: CD1, 0.5 h, read-out: MED; outline: as §1
[12] = tested on: Mus musculus; assay: Local anesthetic activity in CD1 albino mouse assessed prolongation of time reaction at 1 % concentration after 20 secs by tail immersion test relative to vehicle control; assay type: functional
Outline: (§4)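 Compound at 1 or 2% in 0.5% methylcellulose, injected sc (0.2 ml) about 1 cm from the tail root of male CD-1 mice. After 15 min, the distal 3 cm of the tail was immersed in 50 ± 0.5 °C water and withdrawal time measured, cut off at 20 s. n=8; mean ± SEM; % prolongation relative to vehicle.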

[13] = tested on: Mus musculus; assay: Local anesthetic activity in CD1 albino mouse assessed prolongation of time reaction at 2 % concentration after 20 secs by tail immersion test relative to vehicle control; assay type: functional; outline: as §4
[14] = tested on: Mus musculus; assay: Neurotoxicity in CD1 albino mouse assessed as acute motor impairment at 100 to 300 mg/kg, ip after 4 hrs by rotarod test; assay type: toxicity, organism-based; details: in vivo; outline: as §2
[15] = tested on: Mus musculus; assay: Anticonvulsant activity in CD1 albino mouse assessed as protection against maximal electroshock-induced seizures at 100 to 300 mg/kg, ip after 4 hrs; assay type: functional; details: read-out: MED
[16] = species: Mus musculus; assay: Protection index, ratio of TD50 for CD1 albino mouse to ED50 for protection against 32 mA-current- for 3 secs induced seizure in CD1 albino mouse by 6Hz psychomotor seizure test; outline: as §3
[17] = tested on: Mus musculus; assay: Anticonvulsant activity in ip dosed CD1 albino mouse assessed as protection against 32 mA-current- for 3 secs induced seizure by 6Hz psychomotor seizure test; assay type: functional; outline: as §3

Row | SMILES | Activity [1] | Activity [2] | Activity [3] | Activity [4] | Activity [5] | Activity [6] | MTC [9] [mg/kg] | minimal effective dose [10] [mg/kg] | minimal effective dose [11] [mg/kg] | other results
1 | CCC1(C)CC(=O)N(CC(=O)N2CCN(c3cccc(Cl)c3Cl)CC2)C1=O (configuration not stated) | inactive | inactive | Non-toxic | inactive | Non-toxic | inactive |  |  |  | 
2 | CC[C@@H](C(N)=O)N1CCCC1=O |  |  |  |  |  |  |  |  |  | Time [7]: 1 h; TD50 [8]: > 500 mg/kg
3 | CCC1(C)CC(=O)N(CC(=O)N2CCN(c3ccccc3F)CC2)C1=O (configuration not stated) | inactive | inactive | Non-toxic | inactive | Non-toxic | inactive |  |  |  | 
4 | Cc1ccccc1N1CCN(C(=O)CN2C(=O)CC(C)C2=O)CC1 (configuration not stated) |  |  |  | inactive | Non-toxic | inactive | 300 | 300 | 100 | 
5 | Cc1cccc(C)c1NC(=O)C1CCCCN1C (configuration not stated) [MEPIVACAINE] |  |  |  |  |  |  |  |  |  | Activity [12]: 94.63%; Activity [13]: 116.67%
6 | CC1CC(=O)N(CC(=O)N2CCN(c3cccc(C(F)(F)F)c3)CC2)C1=O (configuration not stated) |  |  |  | inactive |  |  | 300 | 100 | 300 | MTC [14]: 300 mg/kg; minimal effective dose [15]: 100 mg/kg
7 | CCC1(C)CC(=O)N(CC(=O)N2CCN(c3cccc(C)c3)CC2)C1=O (configuration not stated) | inactive | inactive | Non-toxic | inactive | Non-toxic | inactive |  |  |  | 
8 | CCC1(C)CC(=O)N(CC(=O)N2CCN(c3ccc(Cl)cc3)CC2)C1=O (configuration not stated) |  | inactive |  | inactive | Non-toxic | inactive | 300 |  | 100 | Time [7]: 0.5 h; Ratio TD50/ED50 [16]: 1.53; ED50 [17]: 128 mg/kg; TD50 [8]: 196 mg/kg
9 | CCC1(C)CC(=O)N(CC(=O)N2CCN(c3ccccc3C)CC2)C1=O (configuration not stated) |  |  |  | inactive | Non-toxic | inactive | 300 | 100 | 100 | 
10 | CCC1(C)CC(=O)N(CC(=O)N2CCN(c3ccc(Cl)c(Cl)c3)CC2)C1=O (configuration not stated) | inactive | inactive | Non-toxic | inactive | Non-toxic | inactive |  |  |  | 
11 | CC1CC(=O)N(CC(=O)N2CCN(c3ccccc3F)CC2)C1=O (configuration not stated) | inactive |  |  | inactive | Non-toxic |  | 300 | 300 |  | minimal effective dose [15]: 300 mg/kg
